Test results reported in ChEMBL document CHEMBL3108710, “Discovery of a novel class of dimeric Smac mimetics as potent IAP antagonists resulting in a clinical candidate for the treatment of cancer (AZD5582)” (J Med Chem, 2013).
pEC50, pIC50: −log10 of the molar value. In brackets after ≈: the same amount, converted by molar mass. Activity calls are given as the source filed them. No cut-off for these calls is given here.

Columns and labels:
[1] = target: E3 ubiquitin-protein ligase XIAP (Homo sapiens, UniProt P98170); assay: Displacement of AbuRPFK-5FAM from GST-tagged XIAP BIR3 domain (N252 to E350) (unknown origin) after 20 mins by fluorescence polarization assay
Summary of the method: (§1)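 Competitive fluorescence polarization binding assay. Measures displacement of a 5-carboxyfluorescein-tagged synthetic peptide from the AVPI groove of the isolated BIR domain.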

[2] = system: MDA-MB-231; assay: Antiproliferative activity against human MDA-MB-231 cells assessed as growth inhibition after 48 hrs by Alamar Blue assay; format: functional; details: MDA-MB-231, 48 h
[3] = target: T1, Baculoviral IAP repeat-containing protein 2 (Homo sapiens, UniProt Q13490); assay: Binding affinity to cIAP1 in human MDA-MB-231 cells assessed as induction of protein degradation after 1 hr by ELISA; format: cell-based
[4] = target: T1, Baculoviral IAP repeat-containing protein 2; assay: Displacement of AbuRPFK-5FAM from GST-tagged cIAP1 BIR3 domain (L250 to G350) (unknown origin) after 20 mins by fluorescence polarization assay; summary of the method: as §1
[5] = Volume of distribution at steady state in Han Wistar rat at 0.2 mg/kg, iv by LC-MS/MS analysis; format: ADME, organism-based; design: dose 0.2 mg/kg, route intravenous; details: in vivo, read-out: Vdss
Summary of the method: (§2)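 Rat PK after a single intravenous bolus. Parameters derived from plasma levels: total plasma clearance, steady-state volume of distribution, half-life and AUC.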

[6] = Elimination half life in Han Wistar rat at 0.2 mg/kg, iv by LC-MS/MS analysis; format: ADME, organism-based; design: dose 0.2 mg/kg, route intravenous; details: in vivo, read-out: beta t1/2 (converted); summary of the method: as §2
[7] = Total plasma clearance in Han Wistar rat at 0.2 mg/kg, iv by LC-MS/MS analysis; format: ADME, organism-based; design: dose 0.2 mg/kg, route intravenous; summary of the method: as §2
[8] = AUC in Han Wistar rat at 0.2 mg/kg, iv by LC-MS/MS analysis; format: ADME, organism-based; design: dose 0.2 mg/kg, route intravenous; details: plasma; summary of the method: as §2
[9] = Fraction unbound in human plasma at 10 uM by equilibrium dialysis method; format: ADME, cell-free
[10] = Aqueous equilibrium solubility of compound in phosphate buffer at pH 7.4 after 24 hrs by HPLC-UV analysis; format: physicochemical

T1 sequence (Q13490 whole entry, the tested form may be a part): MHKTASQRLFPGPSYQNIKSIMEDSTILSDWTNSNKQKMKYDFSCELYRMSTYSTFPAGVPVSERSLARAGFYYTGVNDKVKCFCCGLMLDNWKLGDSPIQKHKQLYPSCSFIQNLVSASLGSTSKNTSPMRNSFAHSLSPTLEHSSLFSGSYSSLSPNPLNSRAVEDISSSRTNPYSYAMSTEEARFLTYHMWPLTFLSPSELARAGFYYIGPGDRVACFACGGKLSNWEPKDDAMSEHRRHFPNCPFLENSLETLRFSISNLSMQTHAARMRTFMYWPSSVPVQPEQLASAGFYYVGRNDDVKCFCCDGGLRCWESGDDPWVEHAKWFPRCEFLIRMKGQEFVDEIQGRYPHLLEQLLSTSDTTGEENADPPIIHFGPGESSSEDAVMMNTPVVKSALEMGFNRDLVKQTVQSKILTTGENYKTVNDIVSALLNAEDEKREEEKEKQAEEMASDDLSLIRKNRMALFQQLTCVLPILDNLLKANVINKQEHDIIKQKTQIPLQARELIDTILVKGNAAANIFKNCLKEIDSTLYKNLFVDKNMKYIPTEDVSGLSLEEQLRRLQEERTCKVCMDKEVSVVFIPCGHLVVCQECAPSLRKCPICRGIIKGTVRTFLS
Sequence of E3 ubiquitin-protein ligase XIAP (P98170 whole entry, the tested form may be a part): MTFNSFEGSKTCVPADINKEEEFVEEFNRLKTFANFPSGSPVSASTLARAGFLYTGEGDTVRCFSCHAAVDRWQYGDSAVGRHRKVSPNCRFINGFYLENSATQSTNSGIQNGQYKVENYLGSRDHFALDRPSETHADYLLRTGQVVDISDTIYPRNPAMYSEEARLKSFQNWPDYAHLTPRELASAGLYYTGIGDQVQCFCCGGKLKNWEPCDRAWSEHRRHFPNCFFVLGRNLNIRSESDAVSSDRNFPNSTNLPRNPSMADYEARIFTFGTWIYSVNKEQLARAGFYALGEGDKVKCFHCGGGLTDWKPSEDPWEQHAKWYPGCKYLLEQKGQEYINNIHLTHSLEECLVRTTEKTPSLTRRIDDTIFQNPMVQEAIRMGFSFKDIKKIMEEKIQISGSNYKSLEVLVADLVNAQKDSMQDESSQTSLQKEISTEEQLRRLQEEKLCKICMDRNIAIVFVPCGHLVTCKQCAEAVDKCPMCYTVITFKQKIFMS

| SMILES | GI50 [2] [nM] | pEC50 [3] | other results |
| --- | --- | --- | --- |
| C#CCO[C@@H]1CCc2ccccc2[C@H]1NC(=O)[C@@H]1CCCN1C(=O)[C@@H](NC(=O)[C@H](C)NC)C(C)(C)C | 2190 | < 6.43 | pIC50 [1]: 5.88; pIC50 [4]: 6.54 |
| CN[C@@H](C)C(=O)N[C@H](C(=O)N1CCC[C@H]1C(=O)N[C@@H]1CCN(CC#CC#CCN2CC[C@@H](NC(=O)[C@@H]3CCCN3C(=O)[C@@H](NC(=O)[C@H](C)NC)C3CCCCC3)c3ccccc32)c2ccccc21)C1CCCCC1 | 0.1 | 9.70 | Vd [5]: 1.2 L/kg; half-life [6]: 36 min; clearance [7]: 68 mL/min/kg; AUC [8]: 40 ng·h/mL |
| CN[C@@H](C)C(=O)N[C@H](C(=O)N1CCC[C@H]1C(=O)N[C@H]1c2ccccc2C[C@H]1NC(=O)CCCCCCCCC(=O)N[C@@H]1Cc2ccccc2[C@@H]1NC(=O)[C@@H]1CCCN1C(=O)[C@@H](NC(=O)[C@H](C)NC)C1CCCCC1)C1CCCCC1 | 0.2 | 8.52 | inhibition [4]: Active |
| CN[C@@H](C)C(=O)N[C@H](C(=O)N1CCC[C@H]1C(=O)N[C@H]1c2ccccc2C[C@H]1OCC#CC#CCO[C@@H]1Cc2ccccc2[C@@H]1NC(=O)[C@@H]1CCCN1C(=O)[C@@H](NC(=O)[C@H](C)NC)C1CCN(CCO)CC1)C1CCN(CCO)CC1 | > 370 | < 6.43 | – |
| CN[C@@H](C)C(=O)N[C@H](C(=O)N1CCC[C@H]1C(=O)N[C@@H]1c2ccccc2CC[C@H]1OCC#CC#CCO[C@@H]1CCc2ccccc2[C@H]1NC(=O)[C@@H]1CCCN1C(=O)[C@@H](NC(=O)[C@H](C)NC)C(C)(C)C)C(C)(C)C | 61 | 8.70 | – |
| CN[C@@H](C)C(=O)N[C@H](C(=O)N1CCC[C@H]1C(=O)N[C@H]1c2ccccc2C[C@H]1OCC#CC#CCO[C@@H]1Cc2ccccc2[C@@H]1NC(=O)[C@@H]1CCCN1C(=O)[C@@H](NC(=O)[C@H](C)NC)C1CCNCC1)C1CCNCC1 | > 370 | < 6.43 | – |
| CN[C@@H](C)C(=O)N[C@H](C(=O)N1CCC[C@H]1C(=O)N[C@H]1c2ccccc2C[C@H]1OCC#CC#CCO[C@@H]1Cc2ccccc2[C@@H]1NC(=O)[C@@H]1CCCN1C(=O)[C@@H](NC(=O)[C@H](C)NC)C(C)C)C(C)C | 0.4 | 8.70 | Vd [5]: 2.3 L/kg; half-life [6]: 96 min; clearance [7]: 44 mL/min/kg; AUC [8]: 76 ng·h/mL |
| CN[C@@H](C)C(=O)N[C@H](C(=O)N1CSC[C@H]1C(=O)N[C@H]1c2ccccc2C[C@H]1OCC#CC#CCO[C@@H]1Cc2ccccc2[C@@H]1NC(=O)[C@@H]1CSCN1C(=O)[C@@H](NC(=O)[C@H](C)NC)C1CCCCC1)C1CCCCC1 | 0.1 | 9.70 | fraction unbound at 10 µM [9]: 0.011; solubility thermodynamic at 24 h [10]: < 1 µM |
| CN[C@@H](C)C(=O)N[C@H](C(=O)N1CCC[C@H]1C(=O)N[C@@H]1c2ccccc2CC[C@@H]1OCC#CC#CCO[C@H]1CCc2ccccc2[C@H]1NC(=O)[C@@H]1CCCN1C(=O)[C@@H](NC(=O)[C@H](C)NC)C(C)(C)C)C(C)(C)C | 97 | 8.40 | – |
| CN[C@@H](C)C(=O)N[C@H](C(=O)N1CCC[C@H]1C(=O)N[C@H]1c2ccccc2C[C@@H]1OCC#CC#CCO[C@H]1Cc2ccccc2[C@@H]1NC(=O)[C@@H]1CCCN1C(=O)[C@@H](NC(=O)[C@H](C)NC)C1CCCCC1)C1CCCCC1 | < 0.1 | 9.70 | – |
| CN[C@@H](C)C(=O)N[C@H](C(=O)N1CSC2(CC2)[C@H]1C(=O)N[C@H]1c2ccccc2C[C@H]1OCC#CC#CCO[C@@H]1Cc2ccccc2[C@@H]1NC(=O)[C@H]1N(C(=O)[C@@H](NC(=O)[C@H](C)NC)C2CCCCC2)CSC12CC2)C1CCCCC1 | < 0.1 | 9.22 | fraction unbound at 10 µM [9]: < 0.01; solubility thermodynamic at 24 h [10]: < 1 µM |
| CN[C@@H](C)C(=O)N[C@H](C(=O)N1CC=C[C@H]1C(=O)N[C@H]1c2ccccc2C[C@H]1OCC#CC#CCO[C@@H]1Cc2ccccc2[C@@H]1NC(=O)[C@@H]1C=CCN1C(=O)[C@@H](NC(=O)[C@H](C)NC)C1CCCCC1)C1CCCCC1 | 0.1 | 9.52 | fraction unbound at 10 µM [9]: 0.029; solubility thermodynamic at 24 h [10]: 77 µM (≈ 77.9 µg/mL) |
| CN[C@@H](C)C(=O)N[C@@H](CCCCN)C(=O)N1CCC[C@H]1C(=O)N[C@H]1c2ccccc2C[C@H]1OCC#CC#CCO[C@@H]1Cc2ccccc2[C@@H]1NC(=O)[C@@H]1CCCN1C(=O)[C@H](CCCCN)NC(=O)[C@H](C)NC | > 370 | < 6.43 | – |
| CN[C@@H](C)C(=O)N[C@H](C(=O)N1CCC[C@H]1C(=O)N[C@H]1c2ccccc2C[C@H]1NC(=O)c1ccc(-c2ccc(C(=O)N[C@@H]3Cc4ccccc4[C@@H]3NC(=O)[C@@H]3CCCN3C(=O)[C@@H](NC(=O)[C@H](C)NC)C3CCCCC3)cc2)cc1)C1CCCCC1 | 0.6 | 7.82 | inhibition [4]: Active |
| C#CCO[C@H]1CCc2ccccc2[C@H]1NC(=O)[C@@H]1CCCN1C(=O)[C@@H](NC(=O)[C@H](C)NC)C(C)(C)C | 192 | 6.90 | pIC50 [1]: 6.22; pIC50 [4]: 7.40 |
| CN[C@@H](C)C(=O)N[C@H](C(=O)N1CCC[C@H]1C(=O)N[C@H]1c2ccccc2CC[C@@H]1OCC#CC#CCO[C@H]1CCc2ccccc2[C@@H]1NC(=O)[C@@H]1CCCN1C(=O)[C@@H](NC(=O)[C@H](C)NC)C(C)(C)C)C(C)(C)C | 0.3 | 9.22 | – |
| C#CCO[C@@H]1CCc2ccccc2[C@@H]1NC(=O)[C@@H]1CCCN1C(=O)[C@@H](NC(=O)[C@H](C)NC)C(C)(C)C | 16 | 8.40 | pIC50 [1]: 7.72; pIC50 [4]: 8.00 |
| CN[C@@H](C)C(=O)N[C@H](C(=O)N1CCC[C@H]1C(=O)N[C@H]1c2ccccc2CC[C@H]1OCC#CC#CCO[C@@H]1CCc2ccccc2[C@@H]1NC(=O)[C@@H]1CCCN1C(=O)[C@@H](NC(=O)[C@H](C)NC)C(C)(C)C)C(C)(C)C | 0.1 | 9.70 | Vd [5]: 1.9 L/kg; half-life [6]: 30 min; clearance [7]: 111 mL/min/kg; solubility thermodynamic at 24 h [10]: > 1000 µM; AUC [8]: 30 ng·h/mL |
| CN[C@@H](C)C(=O)N[C@H](C(=O)N1CCC[C@H]1C(=O)N[C@H]1c2ccccc2C[C@H]1OCC#CC#CCO[C@@H]1Cc2ccccc2[C@@H]1NC(=O)[C@@H]1CCCN1C(=O)[C@@H](NC(=O)[C@H](C)NC)C1CCN(C(C)=O)CC1)C1CCN(C(C)=O)CC1 | 76 | < 6.43 | – |
| CN[C@@H](C)C(=O)N[C@H](C(=O)N1[C@H](C(=O)N[C@H]2c3ccccc3C[C@H]2OCC#CC#CCO[C@@H]2Cc3ccccc3[C@@H]2NC(=O)[C@@H]2C[C@@H]3C[C@@H]3N2C(=O)[C@@H](NC(=O)[C@H](C)NC)C2CCCCC2)C[C@@H]2C[C@@H]21)C1CCCCC1 | 0.1 | 10.00 | fraction unbound at 10 µM [9]: < 0.01; solubility thermodynamic at 24 h [10]: 48 µM (≈ 49.9 µg/mL) |
| CN[C@@H](C)C(=O)N[C@H](C(=O)N1CCC[C@H]1C(=O)NC1(C(=O)NCC#CC#CCNC(=O)C2(NC(=O)[C@@H]3CCCN3C(=O)[C@@H](NC(=O)[C@H](C)NC)C3CCCCC3)Cc3ccccc3C2)Cc2ccccc2C1)C1CCCCC1 | 13 | 8.30 | – |
| C#CCO[C@H]1CCc2ccccc2[C@@H]1NC(=O)[C@@H]1CCCN1C(=O)[C@@H](NC(=O)[C@H](C)NC)C(C)(C)C | 45 | 8.00 | pIC50 [1]: 7.02; pIC50 [4]: 7.85 |
| CN[C@@H](C)C(=O)N[C@H](C(=O)N1CSC[C@H]1C(=O)N[C@H]1c2ccccc2C[C@H]1OCC#CC#CCO[C@@H]1Cc2ccccc2[C@@H]1NC(=O)[C@@H]1CSCN1C(=O)[C@@H](NC(=O)[C@H](C)NC)C(C)(C)C)C(C)(C)C | 0.1 | 9.30 | fraction unbound at 10 µM [9]: 0.107; solubility thermodynamic at 24 h [10]: 268 µM (≈ 268 µg/mL) |
